A word on the inhibition: it is the share of the control response that was lost under treatment. What is called MIC is the smallest concentration in the dilution series that meets the test's criterion for growth inhibition. A higher MIC goes with a less susceptible organism.

SMILES strings stand for the structures. In brackets after ≈: the same amount, converted by molar mass. Activity calls are given as the source filed them. Some results are limits rather than exact numbers.

Assay [1] concerns the target T1, Enoyl-[acyl-carrier-protein] reductase [NADH] (Mycobacterium tuberculosis) (UniProt P9WGR1).
T1 sequence (whole entry): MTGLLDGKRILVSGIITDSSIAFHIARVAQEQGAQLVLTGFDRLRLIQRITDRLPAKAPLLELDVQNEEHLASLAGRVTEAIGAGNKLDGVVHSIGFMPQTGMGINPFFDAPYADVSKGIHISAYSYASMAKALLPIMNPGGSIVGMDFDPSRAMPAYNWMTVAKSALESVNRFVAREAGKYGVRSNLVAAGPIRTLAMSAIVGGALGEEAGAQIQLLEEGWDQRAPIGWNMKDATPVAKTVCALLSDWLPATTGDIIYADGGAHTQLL
Put plainly: Inhibition of Mycobacterium tuberculosis recombinant InhA expressed in Escherichia coli using trans-2-dodecenoyl-coenzyme-A as substrate at 50 uM. An outline of the steps: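 Recombinant InhA was expressed in E. coli and purified. Reactions with DD-CoA substrate, NADH and inhibitor were run in 30 mM PIPES, 150 mM NaCl, pH 6.8, and started by adding InhA (100 nM final). Percent inhibition was calculated from initial velocity against a no-inhibitor control. Run in triplicate.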

Assay [2] relates to Mycobacterium tuberculosis. Put plainly: Antimycobacterial activity against Mycobacterium tuberculosis H37Rv by two-fold serial dilution method. Format: functional. The essentials:
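A single colony was grown in complete Middlebrook 7H9 at 37 °C to exponential phase (about 10⁸ CFU/mL, OD600 0.8–1.0). Cultures were diluted to about 10⁷ CFU/mL and streaked onto plates with two-fold dilutions of compound. MIC is the minimal inhibitory concentration.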

`CCCCCCCCCCCCn1cc(Cc2ccccc2)nn1`: the inhibition in assay [1] came to 58%. Further, in assay [2], the MIC was 25 µg/mL (≈ 76.3 µM).

As to `CCCCCCCCCCCCc1cn(Cc2ccccc2)nn1`, in assay [1], the inhibition was found to be 52%. Besides, the MIC in assay [2] is > 4 µg/mL.

As to `CCCCCCCCCCCCn1cc(COc2ccc(Cl)cc2Cl)nn1`, the inhibition in assay [1] is < 5%. Also, in assay [2], 4 µg/mL (≈ 9.7 µM) was the least that counted as inhibitory (MIC).

Turning to `CCCCCCCCCCc1cn(CCc2ccc(OC)c(OC)c2)nn1`, the inhibition in assay [1] worked out at 21%. In assay [2], this compound had an MIC of 2 µg/mL (≈ 5.35 µM).

As for `CCCCCCCCCCCCc1cn(CCc2ccccc2OC)nn1`, the inhibition in assay [1] is 61%. In assay [2], this compound registered an MIC of 2 µg/mL (≈ 5.38 µM).

In the case of `CCCCCCc1cn(Cc2ccccc2)nn1`, the inhibition in assay [1] worked out at 21%. Moreover, the lowest concentration to inhibit growth in assay [2] (MIC) was 25 µg/mL (≈ 103 µM).

`CCCCCCCCc1cn(Cc2ccccc2)nn1`: the inhibition in assay [1] worked out at 34%. Besides, the MIC in assay [2] was > 4 µg/mL.

Consider `CCCCCCCCCCCCc1cn(CCc2ccccc2)nn1`, for which the inhibition in assay [1] came to 67%. In addition, in assay [2], the MIC turned out to be 4 µg/mL (≈ 11.7 µM).

For `CCCCCCCCCCCCc1cn(Cc2cccc(OC)c2)nn1`, the inhibition in assay [1] is 46%. The compound also came in with an MIC in assay [2] of 4 µg/mL (≈ 11.2 µM).

As to `CCCCCCCCCCCCn1cc(COc2ccc(Cl)cc2OC)nn1`, in assay [1], the inhibition is 35%. Further, the MIC in assay [2] was > 4 µg/mL.

For the compound `CCCCCCCCn1cc(-c2cccc(C)c2)nn1`, the inhibition in assay [1] is 33%. In addition, in assay [2], the MIC was > 4 µg/mL.

Turning to `CCCCCCCCCCc1cn(CCc2ccccc2C)nn1`, the inhibition in assay [1] is 58%. In assay [2], the MIC was 2 µg/mL (≈ 6.11 µM).

As for `CCCCCCCCCCc1cn(Cc2cccc(Cl)c2)nn1`, the inhibition in assay [1] came to 42%. For the same compound, the MIC in assay [2] came out at 4 µg/mL (≈ 12 µM).

In the case of `CCCCCCCCn1cc(Cc2ccccc2)nn1`, the inhibition in assay [1] worked out at 73%. In assay [2], this compound registered an MIC of 25 µg/mL (≈ 92.1 µM).

`CCCCCCCCCCc1cn(Cc2cc(OC)cc(OC)c2)nn1`: the inhibition in assay [1] was 24%. The MIC in assay [2] is > 4 µg/mL.

As for `CCCCCCCCCCCCn1cc(CCc2ccccc2)nn1`, in assay [2], the MIC worked out at 0.5 µg/mL (≈ 1.46 µM).

Regarding `CCCCCCCCCCc1cnnn1CCc1ccccc1`, in assay [1], the inhibition was found to be 33%. Besides, in assay [2], the MIC is > 4 µg/mL.

As to `CCCCCCCCCCCCn1nncc1CCc1ccccc1`, the inhibition in assay [1] turned out to be 9%. In addition, the MIC in assay [2] was > 4 µg/mL.

On to `CCCCCCCCCCc1cn(Cc2cccc(OC)c2)nn1`, for which, in assay [1], the inhibition is 20%. For the same compound, the MIC in assay [2] was > 4 µg/mL.

On to `CCCCCCc1cn(Cc2cccc(OC)c2)nn1`, for which the inhibition entry in assay [1] is “inactive”. Moreover, in assay [2], the MIC is > 4 µg/mL.

On to `CCCCCCCCCCCCn1cc(COc2ccccc2)nn1`, for which the inhibition in assay [1] came to 54%. The lowest concentration to inhibit growth in assay [2] (MIC) was 2 µg/mL (≈ 5.82 µM).

Consider `CCCCCCc1cn(CCc2ccccc2)nn1`, for which, in assay [1], the inhibition is 10%. This compound also returned an MIC in assay [2] of 10 µg/mL (≈ 38.9 µM).

On to `CCCCCCCCCCCCc1cn(CCc2ccc(OC)c(OC)c2)nn1`, for which the inhibition result in assay [1] is “inactive”. This compound showed an MIC in assay [2] of 0.25 µg/mL (≈ 0.623 µM).

For the compound `CCCCCCCCCCc1cn(CCc2ccccc2)nn1`, the inhibition in assay [1] turned out to be 43%. Besides, it took 4 µg/mL (≈ 12.8 µM) to inhibit growth in assay [2] (MIC).

On to `CCCCCCc1cn(Cc2cc(C)cc(C)c2)nn1`, for which the inhibition in assay [1] came to 19%.

As for `CCCCCCCCCn1cc(Cc2ccccc2)nn1`, in assay [1], the inhibition worked out at 75%. Moreover, the MIC in assay [2] turned out to be 25 µg/mL (≈ 87.6 µM).

For the compound `CCCCCCCCn1cc(-c2cccc(O)c2)nn1`, the inhibition entry in assay [1] is “inactive”.

Take `CCCCCCCCCCc1cn(Cc2ccccc2)nn1`: the inhibition in assay [1] was determined as 44%. Moreover, the MIC in assay [2] is > 4 µg/mL.

`CCCCCCCCCCc1cn(CCc2ccccc2OC)nn1`: in assay [1], the inhibition was determined as 48%. In assay [2], this compound registered an MIC of 2 µg/mL (≈ 5.82 µM).

In the case of `CCCCCCc1cn(Cc2cccc(Cl)c2)nn1`, the inhibition result in assay [1] is “inactive”. The compound also gave an MIC in assay [2] of 4 µg/mL (≈ 14.4 µM).

`CCCCCCCCc1cn(CCc2ccccc2C)nn1`: in assay [1], the inhibition is 37%. Further, the minimum inhibitory concentration (MIC) in assay [2] came out at 2 µg/mL (≈ 6.68 µM).
